Test [1] has as its system Streptococcus pneumoniae. Briefly: Antibacterial activity against Streptococcus pneumoniae MTCC 1936 after 24 hrs by micro-broth dilution method. The format is functional. As to conditions: MTCC 1936, 24 h. (In broth dilution the organism is exposed to a series of concentrations in liquid medium.)
Test [2] relates to Vibrio cholerae. Kind of test: Antibacterial activity against Vibrio cholerae MTCC 3906 after 24 hrs by micro-broth dilution method. To be noted: MTCC 3906, 24 h. The format is functional.
For test [3], the system named is Candida albicans. Briefly: Antifungal activity against Candida albicans MTCC 227 after 48 hrs by micro-broth dilution method. The format is functional.
Test [4] relates to Salmonella typhi. Briefly: Antibacterial activity against Salmonella typhi MTCC 98 after 24 hrs by micro-broth dilution method. To be noted: Salmonella enterica, MTCC 98, 24 h. The format is functional, Salmonella enterica subsp. enterica serovar Typhi.
The subject of test [5] is Bacillus subtilis. Kind of test: Antibacterial activity against Bacillus subtilis MTCC 441 after 24 hrs by micro-broth dilution method. The format is functional. To be noted: MTCC 441, 24 h.
The test system of test [6] is Escherichia coli. Briefly: Antibacterial activity against Escherichia coli MTCC 443 after 24 hrs by micro-broth dilution method. The format is functional. To be noted: MTCC 443, 24 h.
Test [7] in a line: Antioxidant activity assessed as ascorbic acid equivalent/100g at 200 ug/mL by FRAP assay. The format is functional.
Test [8] has as its system Aspergillus fumigatus. Briefly: Antifungal activity against Aspergillus fumigatus MTCC 3008 after 48 hrs by micro-broth dilution method. The format is functional.
For test [9], the system named is Mycobacterium tuberculosis. Kind of test: Antitubercular activity against Mycobacterium tuberculosis H37Rv at 250 ug/mL. The format is functional. To be noted: read-out: GI. In outline:
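M. tuberculosis H37Rv tested on conventional L.J. (Löwenstein–Jensen) medium; activity read as percent growth inhibition.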

Test [10] has as its system Clostridium tetani. Kind of test: Antibacterial activity against Clostridium tetani MTCC 449 after 24 hrs by micro-broth dilution method. The format is functional. As to conditions: MTCC 449, 24 h.

≈ marks a conversion by molar mass, not a printed value. Some results are limits rather than exact numbers.

Take `C=CCn1c(=O)c(C2Nc3ccccc3NC3=C2C(=O)CCC3)cc2ccc(Cl)cc21` (stereo unspecified): the MIC (in general, the least concentration at which growth counts as inhibited) in test [1] is 250 µg/mL (≈ 579 µM); in test [2], 250 µg/mL (≈ 579 µM); in test [3] (MTCC 227, 48 h), > 250 µg/mL; in test [4], 250 µg/mL (≈ 579 µM); in [5], 250 µg/mL (≈ 579 µM); in [6], 100 µg/mL (≈ 232 µM). The minimum inhibitory concentration (MIC) in test [8] (MTCC 3008, 48 h) was > 250 µg/mL; in [10] it was 250 µg/mL (≈ 579 µM). Besides, in test [7], the Activity was found to be 490 mmol. For the same molecule, the inhibition of growth at 250 µg/mL in [9] was < 50%.
As for NYSTATIN, the MIC in test [3] and in test [8] was 100 µg/mL each time.
With `O=C(N[C@H](CO)[C@H](O)c1ccc([N+](=O)[O-])cc1)C(Cl)Cl` [CHLORAMPHENICOL], the minimal inhibitory concentration (MIC) in [1], in test [2], in [4], in test [5], in test [6] and in [10] was 50 µg/mL (≈ 155 µM) each time.
Consider `C=CCn1c(=O)c(C2Nc3ccccc3NC3=C2C(=O)CCC3)cc2ccccc21` (stereo unspecified), for which the MIC is 200 µg/mL (≈ 503 µM) in test [1]; 200 µg/mL (≈ 503 µM) in test [2]; > 250 µg/mL in test [3] (MTCC 227, 48 h); 250 µg/mL (≈ 629 µM) in [4]; 250 µg/mL (≈ 629 µM) in test [5]; 200 µg/mL (≈ 503 µM) in test [6]. Moreover, the MIC is > 250 µg/mL in test [8] (MTCC 3008, 48 h) and 250 µg/mL (≈ 629 µM) in [10]. Further, the Activity in test [7] worked out at 347 mmol. Further, in test [9], the inhibition of growth at 250 µg/mL is < 50%.
For `C=CCN1c2ccccc2NC2=C(C(=O)CCC2)C1c1cc2ccc(C)cc2n(CC=C)c1=O` (stereo unspecified), the MIC was > 250 µg/mL in [1]; 100 µg/mL (≈ 221 µM) in [2]; 250 µg/mL (≈ 554 µM) in test [3] (MTCC 227, 48 h); 200 µg/mL (≈ 443 µM) in test [4]; 250 µg/mL (≈ 554 µM) in test [5]; > 250 µg/mL in [6]. For the same molecule, the MIC was > 250 µg/mL in test [8] (MTCC 3008, 48 h) and 500 µg/mL (≈ 1110 µM) in [10]. In test [7], the Activity amounted to 382 mmol. Besides, the inhibition of growth at 250 µg/mL in [9] stood at 64%.
With `C=CCn1c(=O)c(C2Nc3ccccc3NC3=C2C(=O)CC(C)(C)C3)cc2ccc(Cl)cc21` (stereo unspecified), the MIC in test [1] is > 250 µg/mL; in test [2], > 250 µg/mL; in [3] (MTCC 227, 48 h), > 250 µg/mL; in [4], 100 µg/mL (≈ 217 µM); in [5] it was 250 µg/mL (≈ 544 µM); in test [6], 250 µg/mL (≈ 544 µM). The MIC in test [8] (MTCC 3008, 48 h) is > 250 µg/mL; in test [10], 250 µg/mL (≈ 544 µM). For the same molecule, the Activity in test [7] turned out to be 328 mmol. In addition, the inhibition of growth at 250 µg/mL in test [9] was 62%.
In the case of `C=CCn1c(=O)c(C2Nc3ccccc3NC3=C2C(=O)CC(C)(C)C3)cc2ccc(C)cc21` (stereo unspecified), the MIC in test [1] was > 250 µg/mL; in test [2], > 250 µg/mL; in [3] (MTCC 227, 48 h) it was > 250 µg/mL; in test [4] it was 250 µg/mL (≈ 569 µM); in test [5] it was 250 µg/mL (≈ 569 µM); in test [6], 250 µg/mL (≈ 569 µM). Further, the MIC in test [8] (MTCC 3008, 48 h) is > 250 µg/mL; in test [10], 250 µg/mL (≈ 569 µM). In [7], the Activity came to 270 mmol. In [9], the inhibition of growth at 250 µg/mL was 91%.
For `C=CCN1c2ccccc2NC2=C(C(=O)CCC2)C1c1cc2ccc(Cl)cc2n(CC=C)c1=O` (stereo unspecified), the MIC in test [1] was > 250 µg/mL; in test [2], 250 µg/mL (≈ 530 µM); in [3] (MTCC 227, 48 h), > 250 µg/mL; in test [4], 200 µg/mL (≈ 424 µM); in [5], 250 µg/mL (≈ 530 µM); in [6], 62.5 µg/mL (≈ 132 µM). Besides, the minimal inhibitory concentration (MIC) in test [8] (MTCC 3008, 48 h) was > 250 µg/mL; in [10] it was 500 µg/mL (≈ 1060 µM). Moreover, in test [7], the Activity was found to be 361 mmol. Also, the inhibition of growth at 250 µg/mL in test [9] is 76%.
With `C=CCN1c2ccccc2NC2=C(C(=O)CC(C)(C)C2)C1c1cc2ccc(C)cc2n(CC=C)c1=O` (stereo unspecified), the minimum inhibitory concentration (MIC) was 250 µg/mL (≈ 521 µM) in test [1]; > 250 µg/mL in [2]; > 250 µg/mL in test [3] (MTCC 227, 48 h); 250 µg/mL (≈ 521 µM) in test [4]; 250 µg/mL (≈ 521 µM) in test [5]; 200 µg/mL (≈ 417 µM) in test [6]. Also, the MIC in test [8] (MTCC 3008, 48 h) was > 250 µg/mL; in [10], 250 µg/mL (≈ 521 µM). The Activity in test [7] was 358 mmol. The inhibition of growth at 250 µg/mL in test [9] came to 67%.
As for `CCn1cc(C(=O)O)c(=O)c2cc(F)c(N3CCNCC3)cc21` [NORFLOXACIN], the minimal inhibitory concentration (MIC) was determined as 10 µg/mL (≈ 31.3 µM) in [1]; 10 µg/mL (≈ 31.3 µM) in [2]; 10 µg/mL (≈ 31.3 µM) in test [4]; 100 µg/mL (≈ 313 µM) in [5]; 10 µg/mL (≈ 31.3 µM) in [6]; 50 µg/mL (≈ 157 µM) in test [10].
Take `C=CCn1c(=O)c(C2Nc3ccccc3NC3=C2C(=O)CCC3)cc2cc(C)ccc21` (stereo unspecified): the minimal inhibitory concentration (MIC) in [1] is > 250 µg/mL; in [2], 500 µg/mL (≈ 1220 µM); in test [3] (MTCC 227, 48 h), > 250 µg/mL; in [4], 250 µg/mL (≈ 608 µM); in test [5], 250 µg/mL (≈ 608 µM); in [6] it was 250 µg/mL (≈ 608 µM). Further, the MIC in [8] (MTCC 3008, 48 h) was > 250 µg/mL; in [10] it was 100 µg/mL (≈ 243 µM). The Activity in [7] is 499 mmol. For the same molecule, the inhibition of growth at 250 µg/mL in test [9] turned out to be 58%.
For `C=CCn1c(=O)c(C2Nc3ccccc3NC3=C2C(=O)CCC3)cc2ccc(C)cc21` (stereo unspecified), the minimal inhibitory concentration (MIC) is > 250 µg/mL in test [1]; 100 µg/mL (≈ 243 µM) in test [2]; > 250 µg/mL in test [3] (MTCC 227, 48 h); 100 µg/mL (≈ 243 µM) in [4]; 200 µg/mL (≈ 486 µM) in test [5]; 62.5 µg/mL (≈ 152 µM) in test [6]. Also, the MIC stood at 250 µg/mL (≈ 608 µM) in test [8] (MTCC 3008, 48 h) and 500 µg/mL (≈ 1220 µM) in test [10]. Moreover, the Activity in test [7] turned out to be 499 mmol. The inhibition of growth at 250 µg/mL in test [9] stood at 75%.
As for `C=CCn1c(=O)c(C2Nc3ccccc3NC3=C2C(=O)CC(C)(C)C3)cc2cc(C)ccc21` (stereo unspecified), the minimum inhibitory concentration (MIC) was 250 µg/mL (≈ 569 µM) in test [1]; 250 µg/mL (≈ 569 µM) in test [2]; > 250 µg/mL in test [3] (MTCC 227, 48 h); 250 µg/mL (≈ 569 µM) in [4]; 200 µg/mL (≈ 455 µM) in test [5]; > 250 µg/mL in test [6]. The MIC in test [8] (MTCC 3008, 48 h) stood at 250 µg/mL (≈ 569 µM); in test [10], 500 µg/mL (≈ 1140 µM). Also, the Activity in test [7] was determined as 462 mmol. The inhibition of growth at 250 µg/mL in test [9] amounted to 96%.
For `C=CCn1c(=O)c(C2Nc3ccccc3NC3=C2C(=O)CC(C)(C)C3)cc2ccccc21` (stereo unspecified), the MIC is > 250 µg/mL in test [1]; > 250 µg/mL in [2]; > 250 µg/mL in test [3] (MTCC 227, 48 h); > 250 µg/mL in test [4]; > 250 µg/mL in [5]; 200 µg/mL (≈ 470 µM) in test [6]. Also, the MIC in [8] (MTCC 3008, 48 h) is > 250 µg/mL; in [10], 200 µg/mL (≈ 470 µM). Besides, in test [7], the Activity worked out at 324 mmol. The inhibition of growth at 250 µg/mL in [9] was < 50%.
Consider `C=CCN1c2ccccc2NC2=C(C(=O)CC(C)(C)C2)C1c1cc2ccc(Cl)cc2n(CC=C)c1=O` (stereo unspecified), for which the MIC in test [1] was > 250 µg/mL; in test [2] it was 500 µg/mL (≈ 1000 µM); in [3] (MTCC 227, 48 h) it was > 250 µg/mL; in test [4], > 250 µg/mL; in test [5] it was > 250 µg/mL; in [6], > 250 µg/mL. Moreover, the minimum inhibitory concentration (MIC) in test [8] (MTCC 3008, 48 h) was > 250 µg/mL; in [10] it was 500 µg/mL (≈ 1000 µM). Moreover, the Activity in [7] stood at 401 mmol. The inhibition of growth at 250 µg/mL in test [9] is < 50%.
With `COC1=CC(=O)C[C@@H](C)[C@]12Oc1c(Cl)c(OC)cc(OC)c1C2=O` [GRISEOFULVIN], the MIC in test [3] (MTCC 227, 48 h) was determined as 500 µg/mL (≈ 1420 µM); in [8] (MTCC 3008, 48 h), 100 µg/mL (≈ 283 µM).
Consider `CC1(C)S[C@@H]2[C@H](NC(=O)[C@H](N)c3ccccc3)C(=O)N2[C@H]1C(=O)O` [AMPICILLIN], for which the minimal inhibitory concentration (MIC) in [1] turned out to be 100 µg/mL (≈ 286 µM); in [2], 100 µg/mL (≈ 286 µM); in [4], 100 µg/mL (≈ 286 µM); in [5], 250 µg/mL (≈ 715 µM); in [6], 100 µg/mL (≈ 286 µM); in [10] it was 250 µg/mL (≈ 715 µM).
Regarding `O=C(O)c1cn(C2CC2)c2cc(N3CCNCC3)c(F)cc2c1=O` [CIPROFLOXACIN], the MIC stood at 50 µg/mL (≈ 151 µM) in test [1], 25 µg/mL (≈ 75.4 µM) in test [2], 25 µg/mL (≈ 75.4 µM) in [4] and 25 µg/mL (≈ 75.4 µM) in [6].

The values above are taken from ChEMBL document CHEMBL2034858, “An efficient one-pot synthesis, structure, antimicrobial and antioxidant investigations of some novel quinolyldibenzo[b,e][1,4]diazepinones” (2012).
